The record followed here is the array DNA melting data of Ke et al. (doi:10.1101/2024.01.08.574731).

A short description of data set [1]: folding enthalpy; higher = less favourable; fluorescence melt of hairpins on a sequencing array, two-state fit. Conditions: sodium 0.088 M. The method in brief:
(§1)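 Hairpins were imaged by Cy3 fluorescence on a sequenced MiSeq flow cell with annealed Cy3 and quencher oligos, in 50 mM Na-HEPES pH 8.0, 25 mM NaCl, in 2.5 °C steps up to 60 °C. Bootstrapped two-state fits of normalised signals gave melting temperature and folding enthalpy. Four replicates were combined by inverse variance, and fitted temperatures were raised by 9.35 °C to match UV melts.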

The nature of data set [2]: melting temperature; fluorescence melt of hairpins on a sequencing array, two-state fit, raised by 9.35 °C to match UV melts. Conditions: sodium 0.088 M. The gist of the method:
as §1

Turning to GCGTTTACACGC ((((....)))), the folding enthalpy in data set [1] was -97.2 kJ/mol. Moreover, the Tm in data set [2] was determined as 54.3 °C.

For the sequence GTTCACGAAAGTGAAAC ((((((....))).))), the folding enthalpy in data set [1] was -68.4 kJ/mol. In addition, the Tm in data set [2] turned out to be 46.1 °C.

Take GTACGCGAAAGCGGTAC ((((((....))).))): the folding enthalpy in data set [1] is -69.5 kJ/mol. The Tm in data set [2] came to 56.5 °C.

For the sequence GTCCGACCGAAAGGTGAC (((..(((....)))))), in data set [1], the folding enthalpy was -69.2 kJ/mol. In addition, the Tm in data set [2] came out at 36.6 °C.

On to GAGAAGGCGAAAGCCCTC (((..(((....)))))), for which the folding enthalpy in data set [1] was -43.8 kJ/mol. Also, the Tm in data set [2] is 37.2 °C.

GAGGGCGAAAGCCGCTC ((((((....))).))): in data set [1], the folding enthalpy is -54.4 kJ/mol. In addition, the Tm in data set [2] amounted to 54.5 °C.

As to GTTTTCACGAAAGTGAAC (((..(((....)))))), in data set [1], the folding enthalpy is -43.3 kJ/mol. Further, the Tm in data set [2] was determined as 35.4 °C.

For the sequence GCGAAATTCGC ((((...)))), the folding enthalpy in data set [1] is -76.2 kJ/mol. Further, in data set [2], the Tm came out at 43.1 °C.

On to GGCAATCGAAAGATAGCC (((.(((....))).))), for which the folding enthalpy in data set [1] is -133 kJ/mol. Besides, the Tm in data set [2] turned out to be 52.7 °C.

Take GCGTGTGCACGC ((((....)))): the folding enthalpy in data set [1] is -125 kJ/mol. In data set [2], the Tm came out at 57.2 °C.

For the sequence GTGCCCGAAAGGGTACAC ((((((....)))..))), the folding enthalpy in data set [1] is -58.4 kJ/mol. The Tm in data set [2] is 61.6 °C.

On to GGTGTCGGAAACGGTACC (((..((....))..))), for which the folding enthalpy in data set [1] was -120 kJ/mol. For the same sequence, the Tm in data set [2] worked out at 40.9 °C.

Regarding GATCACGGGGGTGATC ((((((....)))))), the folding enthalpy in data set [1] is -154 kJ/mol. The Tm in data set [2] is 56.8 °C.

GGGTCTCCGAAAGGACCC (((..(((....)))))): the folding enthalpy in data set [1] is -111 kJ/mol. The Tm in data set [2] was determined as 51.4 °C.

In the case of GATCCTGGAAACAGGGTC ((.((((....)))).)), the folding enthalpy in data set [1] was -138 kJ/mol. The Tm in data set [2] is 50.8 °C.

GCGCTTGGAAACAAGCAC (.(((((....))))).): in data set [1], the folding enthalpy was -63.7 kJ/mol. Further, the Tm in data set [2] stood at 45.7 °C.

For GGGATGCGAAAGCACCCC (((.(((....))).))), in data set [1], the folding enthalpy was -116 kJ/mol. Also, the Tm in data set [2] was 61.4 °C.

As for GATCGTGTCACGATC ((((((...)))))), the folding enthalpy in data set [1] is -160 kJ/mol. Moreover, the Tm in data set [2] came out at 59.3 °C.

Consider GGTTCGGGAAACCGAGCC ((.((((....)))).)), for which the folding enthalpy in data set [1] was -169 kJ/mol. In addition, the Tm in data set [2] came to 58.3 °C.

Turning to GTCGGCGAAAGCCCTGAC ((((((....)))..))), the folding enthalpy in data set [1] was -43.6 kJ/mol. In data set [2], the Tm is 35.6 °C.

Regarding GTCGATGGAAACATCGGC (.(((((....))))).), the folding enthalpy in data set [1] was -176 kJ/mol. For the same sequence, in data set [2], the Tm was 56.1 °C.

For the sequence GCGAACGAAAGTTGCGC ((((((....))).))), the folding enthalpy in data set [1] was -154 kJ/mol. In addition, the Tm in data set [2] was 53.9 °C.

Consider GAGATACGAAAGTACCTC (((.(((....))).))), for which the folding enthalpy in data set [1] was -131 kJ/mol. Besides, the Tm in data set [2] was determined as 41.5 °C.

As for GGTACCGGAAACGGCACC (((.(((....))).))), the folding enthalpy in data set [1] was -125 kJ/mol. Moreover, the Tm in data set [2] was determined as 52.5 °C.

For the sequence GTAGTTGGAAACAACTAC (((((((....))))))), the folding enthalpy in data set [1] is -182 kJ/mol. Also, the Tm in data set [2] came out at 56.1 °C.

As for GATCATCGGCATGATC ((((((....)))))), the folding enthalpy in data set [1] is -134 kJ/mol. Also, the Tm in data set [2] is 44.7 °C.

On to GGAAGGTCGAAAGACTCC (((..(((....)))))), for which the folding enthalpy in data set [1] was -57.6 kJ/mol. Also, the Tm in data set [2] stood at 33.1 °C.

As for GCATGGCGAAAGCTATGC ((((.((....)).)))), in data set [1], the folding enthalpy is -158 kJ/mol. The Tm in data set [2] was found to be 66.6 °C.

For GGTTTACGAAAGTAGACC (((.(((....))).))), the folding enthalpy in data set [1] is -146 kJ/mol. Besides, in data set [2], the Tm worked out at 51 °C.

As for GGTAACGCGAAAGCGACC (((..(((....)))))), the folding enthalpy in data set [1] was -59.2 kJ/mol. In addition, the Tm in data set [2] was determined as 40.9 °C.

Consider GAGCACCCGAAAGGGCTC (((..(((....)))))), for which the folding enthalpy in data set [1] was -112 kJ/mol. Besides, the Tm in data set [2] is 48.6 °C.

For the sequence GGCGTCGAAAGACTTGCC ((((((....)))..))), in data set [1], the folding enthalpy is -103 kJ/mol. Besides, the Tm in data set [2] came to 48.9 °C.

As to GAGCTGCGAAAGCACTC (((.(((....)))))), the folding enthalpy in data set [1] was -85.5 kJ/mol. Besides, the Tm in data set [2] was determined as 46.2 °C.

For the sequence GGGGCAGGAAACTGCCTC (.(((((....))))).), the folding enthalpy in data set [1] is -54.9 kJ/mol. In data set [2], the Tm came out at 59.6 °C.

As for GACAACGAAAGTTAGTC ((((((....))).))), the folding enthalpy in data set [1] was -103 kJ/mol. The Tm in data set [2] worked out at 42.4 °C.

GATCGAATGTTCGATC ((((((....)))))): the folding enthalpy in data set [1] is -178 kJ/mol. The Tm in data set [2] is 52.5 °C.

With GGATTCGAAAGAATCTCC ((((((....)))..))), the folding enthalpy in data set [1] was -59.4 kJ/mol. Moreover, the Tm in data set [2] turned out to be 43.8 °C.
